Results reported in article PMC8970626 (Biochemistry, 2022).
Positions count from the first letter of the chain named. Names may count otherwise. “And” between values parts separate entries of the source, which are not always exact repeats. Equal entries are not always repeated. Blank lines part the entries; values can stand above or below the molecule they belong to.

Experiments:
[1] = test system: rat CYP24A1; conditions: cited from earlier work
[2] = molecular target: T1, human CYP24A1 (hCYP24A1) (Homo sapiens, UniProt Q07973); test: Spectral ligand binding assay with hCYP24A1; conditions: for spectral response on titration (type-I, high-spin transition): hCYP24A1 without hAdx
T1 sequence (Q07973 36-514): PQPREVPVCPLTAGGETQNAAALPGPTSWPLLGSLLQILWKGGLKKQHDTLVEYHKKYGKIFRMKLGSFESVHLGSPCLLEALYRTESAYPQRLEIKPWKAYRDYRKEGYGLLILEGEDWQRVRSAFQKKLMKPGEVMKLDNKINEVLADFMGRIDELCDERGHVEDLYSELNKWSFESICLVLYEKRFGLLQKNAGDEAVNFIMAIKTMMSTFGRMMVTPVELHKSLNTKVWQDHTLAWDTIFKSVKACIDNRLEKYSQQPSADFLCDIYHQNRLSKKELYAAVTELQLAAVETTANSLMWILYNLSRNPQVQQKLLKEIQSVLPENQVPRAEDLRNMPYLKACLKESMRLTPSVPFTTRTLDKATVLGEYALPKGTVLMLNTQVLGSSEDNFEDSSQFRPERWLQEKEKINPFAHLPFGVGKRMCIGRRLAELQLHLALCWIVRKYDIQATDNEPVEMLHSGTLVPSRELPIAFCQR

[3] = molecular target: T2, hCYP24A1 (Homo sapiens, UniProt Q07973); test: Reconstituted hCYP24A1 functional assay; format: biochemical; conditions: D72N_D76N hAdx double mutant; substrate 5 μM
T2 sequence (Q07973 36-514): T1 sequence (Q07973 36-514)
T2 sequence (P10109 61-184 D132N/D136N partner): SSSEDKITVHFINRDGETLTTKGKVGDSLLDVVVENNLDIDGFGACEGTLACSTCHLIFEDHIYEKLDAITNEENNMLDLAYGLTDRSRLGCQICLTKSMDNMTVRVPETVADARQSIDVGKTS

[4] = molecular target: T3, rat CYP24A1 (rCYP24A1) (Rattus norvegicus, UniProt Q09128); test: Spectral ligand binding assay with rCYP24A1; conditions: rCYP24A1, no Adx
T3 sequence (Q09128 36-514): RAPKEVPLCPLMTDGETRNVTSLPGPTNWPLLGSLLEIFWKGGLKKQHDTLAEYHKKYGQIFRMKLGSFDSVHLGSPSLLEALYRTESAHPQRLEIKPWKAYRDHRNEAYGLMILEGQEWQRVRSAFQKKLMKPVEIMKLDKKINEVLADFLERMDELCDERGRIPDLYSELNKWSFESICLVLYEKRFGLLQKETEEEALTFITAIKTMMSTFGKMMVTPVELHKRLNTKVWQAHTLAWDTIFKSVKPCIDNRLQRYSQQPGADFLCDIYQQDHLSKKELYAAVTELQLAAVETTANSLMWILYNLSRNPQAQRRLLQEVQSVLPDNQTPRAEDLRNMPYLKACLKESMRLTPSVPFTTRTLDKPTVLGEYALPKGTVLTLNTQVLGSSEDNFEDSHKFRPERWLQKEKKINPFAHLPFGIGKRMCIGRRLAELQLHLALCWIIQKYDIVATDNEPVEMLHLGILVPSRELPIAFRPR
Method in brief: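 UV-visible difference-spectra titration at ambient temperature with enzyme at 1 μM in 10 mM potassium phosphate. Ligand added from DMSO stock, solvent ≤2%, with 8 min incubation per point before each wavelength scan. Where Adx was present, 10 μM hAdx (WT or L80V) was baselined in the cuvette before enzyme and ligand.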

[5] = molecular target: T4, human cytochrome P450 24A1 (hCYP24A1), cleaved and separated from the hAdx_hCYP24A1 fusion (human, UniProt Q07973 36-514); test: cross-linking
T4 sequence (looked up): T1 sequence (Q07973 36-514)

Molecule: C=C1/C(=C\C=C2/CCC[C@]3(C)[C@@H]([C@H](C)CCCC(C)C)CC[C@@H]23)C[C@@H](O)C[C@@H]1O [1α(OH)D]
- substrate quality for rat CYP24A1 [1]: poor substrate
- Kd ([2]; +hAdx (WT, 10-fold, 10 μM)): 700 ± 50 nM
- ΔAmax ([2]; +hAdx (WT, 10-fold, 10 μM)): 0.055 ± 0.004 AU
- Kd ([2]; hCYP24A1 1 μM, no hAdx): 400 ± 100 nM
- ΔAmax ([2]; hCYP24A1 1 μM, no hAdx): 0.04 ± 0.008 AU
- spectral response on titration (type-I, high-spin transition) [2]: type-I response, albeit with a more noticeable increase in the high-spin transition

Molecule: C=C1/C(=C\C=C2/CCC[C@]3(C)[C@@H]([C@H](C)CCCC(C)(C)O)CC[C@@H]23)C[C@@H](O)C[C@@H]1O [1α,25(OH)2D]
- ΔAmax ([2]; 10-fold excess of D72N_D76N hAdx): 0.02 ± 0.002 AU
- ΔAmax ([2]; 10-fold excess of L80I hAdx): 0.04 ± 0.003 AU
- ΔAmax ([2]; 10-fold excess of L80Q hAdx): 0.02 ± 0.001 AU
- ΔAmax ([2]; 10-fold excess of L80V hAdx): 0.04 ± 0.003 AU
- ΔAmax ([2]; +hAdx (WT, 10-fold, 10 μM)): 0.03 ± 0.004 AU
- ΔAmax ([2]; hCYP24A1 1 μM, no hAdx): 0.03 ± 0.004 AU and 0.03 ± 0.005 AU
- spectral response on titration (type-I, high-spin transition) [2]: type-I transition of the Soret band
- substrate remaining [3]: approximately 60%
- ΔAmax [4]: 0.05 ± 0.004 AU

Molecule: C=C1CC[C@H](O)C/C1=C/C=C1\CCC[C@]2(C)[C@@H]([C@H](C)CCCC(C)(C)O)CC[C@@H]12 [25(OH)D]
- spectral response on titration (type-I, high-spin transition) [2]: no measureable high-spin form is detected
- binding affinity relative to other substrates ([2]; interaction could not be saturated): likely binds with a weaker affinity than the other substrates tested

B1: human adrenodoxin (hAdx), unfused, wild type (natural protein)
chain: T2 sequence (P10109 61-184 D132N/D136N partner) with N72D, N76D
- binding result [5]: binds

The next lines start with the values.

- Kd ([2]; +hAdx (WT, 10-fold, 10 μM)): 4000 ± 40 nM
- ΔAmax ([2]; +hAdx (WT, 10-fold, 10 μM)): 0.04 ± 0.003 AU
- spectral response on titration (type-I, high-spin transition) [2]: only a minimal type-I response
Molecule: C=C1/C(=C/C=C2\CCC[C@@]3(C)C2CC[C@@H]3C(C)CCC(O)C(C)(C)O)C[C@@H](O)C[C@@H]1O (stereo partly drawn) [1α,24,25(OH)3D]

- binding result [5]: binds
B2: human adrenodoxin mutant L80I (natural protein)
chain: T2 sequence (P10109 61-184 D132N/D136N partner) with N72D, N76D, L80I

- binding result [5]: binds
B3: human adrenodoxin mutant L80Q (natural protein)
chain: T2 sequence (P10109 61-184 D132N/D136N partner) with N72D, N76D, L80Q

- binding result [5]: binds
B4: human adrenodoxin mutant L80V (natural protein)
chain: T2 sequence (P10109 61-184 D132N/D136N partner) with N72D, N76D, L80V
